From PubChem
This is a sample that favours compounds with a hit; in the whole collection about 2.2% have one here.
FN deposit inh = fibronectin deposition inhibition; 350,000 compounds, 0.086% hits; AH1F fibroblasts, Alexa488-fibronectin deposition fluorescence, overnight; inhibition, % at 12.6 µM; AID 743247;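 active means mean inhibition across replicates of 30% or more, regardless of how many single replicates reach that level; inconclusive means mean under 30% yet at least half of replicates reach 30%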
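Assay system: AH1F fibroblasts assembling fluorescent fibronectin matrix; Amount: 10000 AH1F cells per well; Buffer or medium: DMEM, 2% serum; Probe or stimulus: Alexa488-fibronectin, 24 nM final in well; Doses: single compound dose, delivered by pin transfer; Incubation: 1 h adhesion, overnight exposure; Measured by: fluorescence 485/525 nm; Read-out: fibronectin deposition inhibition.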
rRNA inh HTS = selective bacterial rRNA inhibition in E. coli; E. coli WT GFP vs humanized-ribosome RFP mutants, fluorescence, 24 h; hits give low values; DMSO median 0, no signal -100; 350,000 compounds, 1.6% hits; GFP signal change (wild-type ribosome), % (concentration not given with the values);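 active means significant combined selectivity score with lowered wild-type GFP, culture density cut under 30%, mutant RFP and density less affected; inactive means any of these conditions unmet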
PDI inh = PDI (human) enzyme inhibition; PDI insulin aggregation turbidity, A650, 90 min; 350,000 compounds, 0.052% hits; AID 588391; P07237; inhibition, % at 10 µM;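 active means mean inhibition across replicates of 30% or more, whatever share of single replicates reach that level; inconclusive means mean inhibition below 30% while every single replicate reaches 30%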
ERp5 inh = ERp5 (human) disulfide isomerase inhibition | ERp5 insulin aggregation, absorbance 650 nm, 90 min | 350,000 compounds, 0.05% hits | inhibition, % at 9.99 µM | Q15084;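 active means mean replicate inhibition above about 25%, with every replicate also reaching it, limit read from the data, passing the limit was not always enough; inconclusive means only one of those two criteria met; inactive means neither criterion met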
Target sequence (Q15084 whole entry, looked up): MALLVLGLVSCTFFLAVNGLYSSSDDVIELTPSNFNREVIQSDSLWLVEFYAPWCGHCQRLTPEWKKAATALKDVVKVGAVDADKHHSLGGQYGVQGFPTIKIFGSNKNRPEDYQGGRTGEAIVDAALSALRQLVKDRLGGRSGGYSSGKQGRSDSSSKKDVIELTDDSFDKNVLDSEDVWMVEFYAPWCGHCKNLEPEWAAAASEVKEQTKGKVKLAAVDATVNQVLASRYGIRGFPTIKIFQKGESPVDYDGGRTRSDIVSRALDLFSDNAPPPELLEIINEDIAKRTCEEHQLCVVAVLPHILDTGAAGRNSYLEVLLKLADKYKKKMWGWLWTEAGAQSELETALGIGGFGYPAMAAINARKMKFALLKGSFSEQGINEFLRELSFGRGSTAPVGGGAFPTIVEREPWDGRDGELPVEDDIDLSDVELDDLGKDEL
PvdQ inh = blocks Pseudomonas aeruginosa PvdQ acylase activity; purified PvdQ acylase, fluorescence plate reader; inhibition, % at 10 µM; 340,000 compounds, 0.063% hits; in the data active means inhibition above about 30%, passing the limit was not always enough; inconclusive means no clear call, values can overlap the other calls
Env fusion inh = inhibitors of HIV Env-mediated cell fusion; inhibition, % at 12.3 µM; 360,000 compounds, 1.1% hits; HeLa-JRFL Env/CEM21 cell fusion, luciferase;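 active means mean replicate inhibition score of at least 50 and every replicate individually at or above 50; inconclusive means only one of the two criteria met; inactive means mean below 50 and not all replicates reaching 50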
A number is an active result; - = inactive; ? = inconclusive; . = no result shown; [ ] = remark or other dose.

SMILES | FN deposit inh | rRNA inh HTS | PDI inh | ERp5 inh | PvdQ inh | Env fusion inh
Cc1ccc(S(=O)(=O)Nc2cccc3c2O[C@H](CN(C)C)[C@@H](C)CN([C@@H](C)CO)C3=O)cc1 | - | - | . | - | . | -
OC[C@H]1[C@H](c2ccc(-c3ccc(F)cc3)cc2)[C@@H]2CN(Cc3ccncc3)CCCCN12 | . | -19 | . | - | . | .
CCCCCCCC[n+]1cccc2c3ccccc3ccc21 | - | - | - | - | - | 83.7
CC1CN(S(=O)(=O)c2cc(C(=O)NCCC3=CCCCC3)ccc2Cl)CC(C)O1 (configuration not stated) | - | - | - | - | - | 68
O=S(=O)(NCC[C@@H]1CC[C@@H](NS(=O)(=O)c2cccc(Cl)c2)[C@@H](CO)O1)c1cccc(F)c1 | - | - | . | - | . | -
COc1ccc(-c2ccccc2[C@H]2[C@@H]3C=CC[C@@H](C)[C@@H]3C(=O)N2Cc2ccccc2)cc1 | . | - | - | - | - | 125.6
CC(NC(=O)CN1CCN(c2cccc(Cl)c2)CC1)c1ccccc1 (configuration not stated) | - | -28.1 | - | - | - | -
COc1cc2nc(Nc3ccc(C)c(C)c3)nc(N)c2cc1OC | - | -38 | - | - | - | -
COc1ccc(C(=O)NC(C)c2nc3ccccc3n2C)cc1OC (configuration not stated) | - | . | - | . | - | -
COc1ccc(S(=O)(=O)N(C)C[C@@H]2Oc3ccc(NC(=O)CCCN(C)C)cc3C(=O)N([C@@H](C)CO)C[C@H]2C)cc1 | . | - | . | - | . | .
COc1ccc(/C=C/c2cc(C(=O)O)c3ccccc3n2)cc1 | - | - | - | - | - | -
COc1ccc(CCNC(=O)C2CCN(Cc3nc(-c4ccccc4C)oc3C)CC2)cc1OC | - | . | - | . | - | 57
Cc1ccc(S(=O)(=O)Nc2ccccc2C(C(=O)OC(C)(C)C)C(=O)OC(C)(C)C)cc1 | - | - | . | - | . | 57.4
CCn1c(SCC(=O)Nc2ccc3c(c2)c2ccccc2n3CC)nnc1-c1ccco1 | - | . | 55.6 | . | - | -
COc1cccc(/C=N/NC(=O)CSc2cccc3cccnc23)c1 | - | - | - | - | - | -
COc1ccc(CNCCC(c2ccc(OC(C)C)cc2)c2ccccc2OC)cc1 (configuration not stated) | - | - | - | - | - | ?
C[C@H](CO)N1C[C@H](C)[C@H](CN(C)S(=O)(=O)c2cccs2)Oc2ccc(NC(=O)Nc3ccc4c(c3)OCO4)cc2CC1=O | - | - | - | - | - | 99
Cc1ccc(C(=O)CN2C(=O)c3ccccc3S2(=O)=O)cc1 | - | - | - | - | - | 78
Cc1noc(C)c1NC(=O)N(C)C[C@H]1Oc2c(NC(=O)Nc3ccccc3)cccc2C(=O)N([C@H](C)CO)C[C@H]1C | . | - | . | . | . | -
CN(C)C(=O)c1cccc(-c2ccc3c(c2)[C@@H]2[C@@H](CCN2C(=O)c2ccc4c(c2)OCO4)[C@H](CO)N3)c1 | - | - | . | . | . | .
Cc1ccccc1NC(=O)COC(=O)CCc1nc2ccccc2c(=O)[nH]1 | - | - | - | - | - | -
COc1ccc(C2=NOC(C(=O)NC(C)(C)C)C2)cc1 (configuration not stated) | - | . | - | . | - | -
CC(C)(C)c1ccc(NC(=S)NCCc2ccccn2)cc1 | - | -41.0 | - | - | - | -
C=CCNC(=O)C1CC1(c1cccc(C)c1)c1cccc(C)c1 (configuration not stated) | - | - | - | - | . | -
CC1CCN(S(=O)(=O)c2ccc3c(ccn3CCC(=O)N3CCCCC3)c2)CC1 | - | - | - | - | - | -
SMILES | FN deposit inh | rRNA inh HTS | PDI inh | ERp5 inh | PvdQ inh | Env fusion inh
COc1ccc2c3c(n(C)c2c1)[C@@H](CO)N(C(=O)NC(C)C)CC31CCN(C(=O)NC(C)C)CC1 | . | - | . | - | . | -
C#CC[N+](C)(C)CCCCCCCCCC | - | . | - | - | - | -
CS(=O)(=O)Nc1ccc(C(=O)NCCSC2CCCCC2)cc1 | . | . | - | - | - | .
O=C(Nc1cccc(NC(=O)c2cccs2)c1)c1ccc2c(c1)OCO2 | - | -34 | - | - | - | -
CN1c2ccc(-c3ccccc3F)cc2[C@H]2[C@H](CCN2S(=O)(=O)c2ccc(F)cc2)[C@H]1CO | - | - | . | - | . | .
CC(OC(=O)c1ccc(Cl)c(S(=O)(=O)Nc2ccc(F)cc2)c1)C(=O)NC(N)=O (configuration not stated) | - | -25.7 | - | - | - | -
O=C(NCc1cccs1)c1nc2c(nnn2Cc2ccccc2Cl)c(=O)[nH]1 | . | . | - | . | - | 111
Clc1ccc(CN2CCN(c3ncnc4scc(-c5cccs5)c34)CC2)cc1 | - | . | - | . | - | 65.5
COc1ccccc1OCCNS(=O)(=O)c1ccc2oc3ccccc3c2c1 | . | . | - | . | - | 57.6
CN(C)C(=O)c1ccc(NC(=O)CSc2nc3ccccc3[nH]2)cc1 | - | -21 | - | - | - | -
CN(C)Cc1c(O)ccc2c(=O)c(-c3ccccc3)c(C(F)(F)F)oc12 | - | -32.0 | - | - | - | -
COc1ccc(Cc2nc3ccc(C(=O)NCc4cc(C)no4)cc3o2)cc1OC | - | - | - | - | - | .
Cc1ccc2c(c1)Oc1ccc(NC(=O)CCl)cc1C(=O)N2 | - | . | 92.1 | . | - | -
C[C@H](O)C#Cc1ccc2c(c1)O[C@@H](CN(C)C(=O)CN(C)C)[C@@H](C)CN([C@H](C)CO)S2(=O)=O | . | - | . | - | . | -
COCCCn1c(C(=O)Nc2ccc3c(c2)OCO3)cc2c(=O)n3cccc(C)c3nc21 | - | - | - | - | . | 64
N#Cc1c(NC(=O)c2ccccc2)sc2c1CCCCC2 | . | . | - | . | - | .
O=C(COc1cc2oc(=O)c3c(c2cc1Cl)CCCC3)NCC1CCC(C(=O)O)CC1 (configuration not stated) | - | -23 | - | - | - | -
O=C(C[C@H]1C[C@@H]2c3cc(NC(=O)NC4CCCCC4)ccc3O[C@@H]2[C@@H](CO)O1)NCCc1ccccc1 | . | - | . | - | . | -
CCOC(=O)C1=C(CSc2nc3ccccc3s2)NC(=O)NC1c1cc(C)ccc1C (configuration not stated) | . | . | - | . | - | .
c1ccc2c(CSc3ncnc4nc[nH]c34)cccc2c1 | - | -31 | - | - | - | -
